In ChEMBL document CHEMBL1149671, “Enantiopure five-membered cyclicdiamine derivatives as potent and selective inhibitors of factor Xa. Improving in vitro metabolic stability via core modifications” (Bioorg Med Chem Lett, 2007):

Legend:
Coagulation factor X [1] = molecular target: T1, Coagulation factor X (Homo sapiens, UniProt P00742); assay: Inhibition of human factor 10a in presence of prothrombin at 25 degC
Method in brief: (§1)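 Purified human factor Xa. […] Prothrombinase-type inhibition measured with prothrombin as substrate at 25 °C, and with saturating prothrombin at 37 °C. Values are averages of at least 2 determinations.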

Coagulation factor X [2] = molecular target: T1, Coagulation factor X; assay: Inhibition of human factor 10a in presence of saturating prothrombin at 37 degC; method in brief: as §1
[3] = molecular target: Vitamin K-dependent protein C (Homo sapiens, UniProt P04070); assay: Inhibition of human activated protein C
Chain of Vitamin K-dependent protein C (P04070 43-197 limits assumed): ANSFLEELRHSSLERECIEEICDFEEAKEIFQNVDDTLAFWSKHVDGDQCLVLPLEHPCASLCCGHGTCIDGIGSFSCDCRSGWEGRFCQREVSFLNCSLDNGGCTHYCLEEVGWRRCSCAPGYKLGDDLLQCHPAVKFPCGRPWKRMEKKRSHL
Chain of Vitamin K-dependent protein C (P04070 212-461 limits assumed): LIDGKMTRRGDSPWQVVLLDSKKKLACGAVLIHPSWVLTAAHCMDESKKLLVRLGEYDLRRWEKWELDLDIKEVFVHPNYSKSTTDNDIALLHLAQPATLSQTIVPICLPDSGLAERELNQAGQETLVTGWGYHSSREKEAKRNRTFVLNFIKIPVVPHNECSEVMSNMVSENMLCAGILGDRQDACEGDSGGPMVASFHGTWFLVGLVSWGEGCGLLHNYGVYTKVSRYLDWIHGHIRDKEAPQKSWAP

Coagulation factor X [4] = molecular target: T1, Coagulation factor X; assay: Inhibition of human factor 10a
Liver microsomes = assay: Metabolic stability in human liver microsomes assessed as microsomal intrinsic clearance rate; assay type: ADME, Microsome
Method in brief: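 Human liver microsomes, 10-min incubation. Metabolic stability given as % compound remaining. Microsomal intrinsic clearance rate (nmol/min/mg) is based on the % remaining after 10 min.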

[5] = Cytotoxicity against HEK cells; assay type: cell-based; settings: Homo sapiens, HEK293
Coagulation factor XI = Coagulation factor XI (Homo sapiens, UniProt P03951); assay: Inhibition of human factor 11a
Chain of Coagulation factor XI (P03951 19-387 limits assumed): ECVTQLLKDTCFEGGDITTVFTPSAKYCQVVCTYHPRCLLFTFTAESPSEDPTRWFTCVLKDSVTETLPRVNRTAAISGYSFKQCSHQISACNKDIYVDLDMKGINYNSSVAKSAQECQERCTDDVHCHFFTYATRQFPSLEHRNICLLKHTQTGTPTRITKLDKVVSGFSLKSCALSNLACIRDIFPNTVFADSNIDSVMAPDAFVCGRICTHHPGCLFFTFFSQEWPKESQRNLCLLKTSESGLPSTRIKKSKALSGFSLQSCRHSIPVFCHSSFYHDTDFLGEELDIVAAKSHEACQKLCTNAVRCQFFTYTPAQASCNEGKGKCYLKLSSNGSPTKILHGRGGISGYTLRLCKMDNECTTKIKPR
Chain of Coagulation factor XI (P03951 388-625 limits assumed): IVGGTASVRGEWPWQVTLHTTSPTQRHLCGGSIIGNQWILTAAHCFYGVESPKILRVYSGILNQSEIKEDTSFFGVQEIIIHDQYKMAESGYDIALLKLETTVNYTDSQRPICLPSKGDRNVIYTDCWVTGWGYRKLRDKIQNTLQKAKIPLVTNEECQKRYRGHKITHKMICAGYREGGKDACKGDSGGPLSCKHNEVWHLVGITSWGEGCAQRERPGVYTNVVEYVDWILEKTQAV

Coagulation factor VII = molecular target: T2, Coagulation factor VII (Homo sapiens, UniProt P08709); assay: Inhibition of human factor 7a
T2 sequence (P08709 whole entry): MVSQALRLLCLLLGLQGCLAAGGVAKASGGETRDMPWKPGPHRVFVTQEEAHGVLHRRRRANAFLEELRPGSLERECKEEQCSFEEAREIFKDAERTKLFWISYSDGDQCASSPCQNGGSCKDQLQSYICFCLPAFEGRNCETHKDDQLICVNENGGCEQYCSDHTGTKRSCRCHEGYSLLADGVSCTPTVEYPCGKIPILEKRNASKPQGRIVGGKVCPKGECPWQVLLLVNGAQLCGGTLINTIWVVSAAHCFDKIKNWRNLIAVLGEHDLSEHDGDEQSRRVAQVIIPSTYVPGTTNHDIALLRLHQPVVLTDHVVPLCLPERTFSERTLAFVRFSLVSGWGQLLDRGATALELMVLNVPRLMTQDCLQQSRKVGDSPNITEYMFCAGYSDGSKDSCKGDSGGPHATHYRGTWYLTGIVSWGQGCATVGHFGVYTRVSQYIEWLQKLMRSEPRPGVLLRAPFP

[6] = Inhibition of human chymotrypsin
Plasma kallikrein = Plasma kallikrein (Homo sapiens, UniProt P03952); assay: Inhibition of human plasma kallikrein; assay type: cell-free
Chain of Plasma kallikrein (P03952 20-390 limits assumed): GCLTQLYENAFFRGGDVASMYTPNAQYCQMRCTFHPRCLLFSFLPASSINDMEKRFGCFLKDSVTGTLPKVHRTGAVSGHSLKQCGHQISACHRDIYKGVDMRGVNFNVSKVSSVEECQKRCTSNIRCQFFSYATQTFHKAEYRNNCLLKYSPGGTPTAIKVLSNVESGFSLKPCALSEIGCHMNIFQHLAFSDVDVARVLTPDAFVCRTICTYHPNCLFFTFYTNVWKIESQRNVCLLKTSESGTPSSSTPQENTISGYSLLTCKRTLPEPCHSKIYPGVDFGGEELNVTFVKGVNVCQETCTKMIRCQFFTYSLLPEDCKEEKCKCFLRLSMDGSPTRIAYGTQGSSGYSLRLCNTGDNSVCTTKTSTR
Chain of Plasma kallikrein (P03952 391-638 limits assumed): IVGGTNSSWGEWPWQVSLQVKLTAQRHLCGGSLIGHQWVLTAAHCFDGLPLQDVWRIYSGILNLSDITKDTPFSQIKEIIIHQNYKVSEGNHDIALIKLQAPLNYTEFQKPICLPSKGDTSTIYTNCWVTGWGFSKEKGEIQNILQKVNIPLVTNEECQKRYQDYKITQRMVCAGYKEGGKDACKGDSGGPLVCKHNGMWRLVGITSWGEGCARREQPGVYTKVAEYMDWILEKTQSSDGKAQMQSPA

Trypsin = Trypsin (Homo sapiens, UniProt P07477+P07478+P35030); assay: Inhibition of human trypsin; assay type: protein assay
Prothrombin = Prothrombin (Homo sapiens, UniProt P00734); assay: Inhibition of human thrombin
Plasminogen = Plasminogen (Homo sapiens, UniProt P00747); assay: Inhibition of human Plasmin
Chain of Plasminogen (P00747 97-580 limits assumed): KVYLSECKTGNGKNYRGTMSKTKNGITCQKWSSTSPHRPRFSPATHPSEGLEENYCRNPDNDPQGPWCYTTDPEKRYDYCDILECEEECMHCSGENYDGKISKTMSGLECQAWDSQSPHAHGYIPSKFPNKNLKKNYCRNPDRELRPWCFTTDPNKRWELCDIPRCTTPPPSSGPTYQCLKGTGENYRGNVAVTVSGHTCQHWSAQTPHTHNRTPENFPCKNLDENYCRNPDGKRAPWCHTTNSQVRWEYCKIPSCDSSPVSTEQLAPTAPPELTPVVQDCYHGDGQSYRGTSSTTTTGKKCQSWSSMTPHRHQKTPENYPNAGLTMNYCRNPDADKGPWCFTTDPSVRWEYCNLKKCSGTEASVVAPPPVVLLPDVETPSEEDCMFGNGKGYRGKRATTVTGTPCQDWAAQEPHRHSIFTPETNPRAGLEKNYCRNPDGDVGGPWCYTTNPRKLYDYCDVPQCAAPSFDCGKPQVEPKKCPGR
Chain of Plasminogen (P00747 581-810 limits assumed): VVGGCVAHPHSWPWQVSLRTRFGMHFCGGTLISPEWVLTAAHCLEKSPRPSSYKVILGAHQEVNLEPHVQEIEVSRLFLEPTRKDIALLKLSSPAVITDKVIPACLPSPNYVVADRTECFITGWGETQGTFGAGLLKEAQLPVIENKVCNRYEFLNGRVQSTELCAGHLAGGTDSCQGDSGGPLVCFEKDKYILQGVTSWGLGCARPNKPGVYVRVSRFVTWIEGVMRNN

[7] = molecular target: Tissue-type plasminogen activator (Homo sapiens, UniProt P00750); assay: Inhibition of human tissue plasminogen activator
Chain of Tissue-type plasminogen activator (P00750 whole entry): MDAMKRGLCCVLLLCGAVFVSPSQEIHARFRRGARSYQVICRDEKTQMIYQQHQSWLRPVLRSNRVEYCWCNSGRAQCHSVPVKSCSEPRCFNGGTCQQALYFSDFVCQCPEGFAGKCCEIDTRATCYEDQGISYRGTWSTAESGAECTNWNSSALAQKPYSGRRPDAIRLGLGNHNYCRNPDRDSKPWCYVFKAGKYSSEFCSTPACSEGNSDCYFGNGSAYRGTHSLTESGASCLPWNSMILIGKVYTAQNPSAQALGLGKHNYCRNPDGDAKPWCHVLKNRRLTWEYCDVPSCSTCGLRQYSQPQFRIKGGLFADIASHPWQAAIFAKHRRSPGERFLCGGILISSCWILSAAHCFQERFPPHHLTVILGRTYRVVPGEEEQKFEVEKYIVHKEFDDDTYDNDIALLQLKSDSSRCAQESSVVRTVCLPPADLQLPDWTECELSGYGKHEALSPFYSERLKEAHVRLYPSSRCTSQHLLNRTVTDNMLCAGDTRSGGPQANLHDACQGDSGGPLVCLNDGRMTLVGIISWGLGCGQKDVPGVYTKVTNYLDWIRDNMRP

[8] = molecular target: Urokinase-type plasminogen activator (Homo sapiens, UniProt P00749); assay: Inhibition of human urokinase
[9] = Permeability across Caco-2 cells; assay type: ADME, cell-based; settings: human, read-out: permeability
[10] = Clearance in dog at 0.5 mg/kg, iv; assay type: ADME, organism-based, Canis lupus familiaris; set-up: dose 0.5 mg/kg, route intravenous; settings: in vivo
Method in brief: (§2)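 Dogs. Intravenous dose 0.5 mg/kg, used for clearance (L/kg/h), steady-state volume of distribution (L/kg) and iv half-life.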

[11] = Volume of distribution at steady state in dog at 0.5 mg/kg, iv; assay type: ADME, organism-based, Canis lupus familiaris; set-up: dose 0.5 mg/kg, route intravenous; settings: in vivo, read-out: Vdss; method in brief: as §2
[12] = Half life in dog at 0.5 mg/kg, iv; assay type: ADME, organism-based, Canis lupus familiaris; set-up: dose 0.5 mg/kg, route intravenous; settings: in vivo; method in brief: as §2
[13] = Half life in dog at 0.2 mg/kg, po; assay type: ADME, organism-based, Canis lupus familiaris; set-up: dose 0.2 mg/kg, route oral; settings: in vivo
[14] = Bioavailability in dog at 0.2 mg/kg, po; assay type: ADME, organism-based, Canis lupus familiaris; settings: in vivo; method in brief: as §2
Coagulation factor X [15] = molecular target: T1, Coagulation factor X; assay: Inhibition of human factor 10a in presence of tripeptide substrate at 25 degC
Coagulation factor X [16] = molecular target: T1, Coagulation factor X; assay: Inhibition of human factor 10a in presence of tripeptide substrate at 37 degC

T1 sequence (P00742 41-179 limits assumed): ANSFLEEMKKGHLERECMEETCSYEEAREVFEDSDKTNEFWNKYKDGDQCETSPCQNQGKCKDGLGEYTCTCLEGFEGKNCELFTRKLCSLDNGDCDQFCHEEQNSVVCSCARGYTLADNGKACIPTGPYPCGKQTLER
T1 sequence (P00742 235-488 limits assumed): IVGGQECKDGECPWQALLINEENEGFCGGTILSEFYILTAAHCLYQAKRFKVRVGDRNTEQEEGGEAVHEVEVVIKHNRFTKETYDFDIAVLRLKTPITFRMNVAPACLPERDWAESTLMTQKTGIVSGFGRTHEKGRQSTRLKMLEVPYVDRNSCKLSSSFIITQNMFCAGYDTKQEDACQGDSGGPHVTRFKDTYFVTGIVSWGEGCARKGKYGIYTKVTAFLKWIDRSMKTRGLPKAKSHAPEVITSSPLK

CCOC(=O)N1C[C@H](NC(=O)c2ccc(-n3ccccc3=O)cc2)[C@H](NC(=O)c2ccc(Cl)s2)C1
Ki (Coagulation factor X [1]): 0.0075 µM | Ki (Coagulation factor X [2]): 0.03 µM | Ki [3]: > 21 µM | Ki (Coagulation factor X [4]): 0.0005 µM | CL (Liver microsomes): 0 nmol/mg/min | IC50 [5]: > 100 µM | Ki (Coagulation factor XI): 7.38 µM | Ki (Coagulation factor VII): > 11 µM | Ki [6]: > 20 µM | Ki (Plasma kallikrein): > 6 µM | Ki (Trypsin): > 5 µM | Ki (Prothrombin): 4.02 µM | Ki (Plasminogen): > 22 µM | Ki [7]: > 21 µM | Ki [8]: > 14 µM | Papp [9]: 2.5 ×10⁻⁶ cm/s | clearance [10]: 43.3 mL/min/kg | Vd [11]: 2.4 L/kg | half-life [12]: 1.4 h | half-life [13]: 2.7 h | bioavailability [14]: 25% | Ki (Coagulation factor X [15]): 0.00073 µM | Ki (Coagulation factor X [16]): 0.0026 µM
